# KLK7 zymogen act – proKLK7 zymogen activators, primary screen, biochemical, fluorescence intensity; purified proKLK7, EDANS-DABCYL substrate fluorescence; 100% is mature enzyme control, 0% vehicle; activation, % at 7 µM; 0.9% of 370,000 active; Kallikrein-7 (Homo sapiens), P49862;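 active = activation above the mean of all tested compounds plus 3 SD, computed per campaign excluding outliers beyond control limits, cut at about 13% in these data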
# Tn7 DDE FP – inhibitors of Tn7 peptide binding to fibrin DD(E), primary screen, biochemical, fluorescence polarization, human fibrin, Tn7 probe; Fibrinogen beta chain (Homo sapiens), P02675; FP displacement of FITC-Tn7 peptide from fibrin DD(E); 0% = median of compound wells per plate; inhibition, % at 8.3 µM; 0.13% of 370,000 active; AID 720508, 2013;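 active = inhibition above the mean of compounds falling within the control limits plus 3 SD of them, cut at about 14% in these data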;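 note: 0% = plate median of compound wells and 100% = 10 µM Aha-Tn7 peptide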
#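 Also added: labelled Tn7 tracer, 0.1 µM; Assay system: human fibrin DD(E) protein; Amount: 2 µM fibrin DD(E); Schedule: 10 min compound pre-incubation, 3 h probe incubation at room temperature; Repeats: one replicate per compound; Read-out basis: percent inhibition; Measured by: fluorescence polarization of the labelled Tn7 tracer.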
# PLCb3 inh – human PLC-beta3 inhibitors, primary screen, biochemical, fluorescence. 1-phosphatidylinositol 4,5-bisphosphate phosphodiesterase beta-3 (Homo sapiens), Q01970. Purified PLC-beta3, fluorogenic substrate. inhibition, % at 12.2 µM. 0.18% of 370,000 active; in the data active = inhibition above about 11%;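 note: 0% = median of compound wells on plate and 100% = full blocker control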
# NRP1-CendR mod – modulators of CendR peptide binding to NRP-1, primary screen, biochemical, fluorescence polarization, uHTS; Neuropilin-1 (Homo sapiens), O14786; FAM-RPARPAR peptide binding to NRP-1; inhibition, % at 25 µM; 0.85% of 360,000 active;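 active = inhibition or corrected inhibition above about 18%, plus a signal ratio from 0.5 to 1.5, limit read from the data, passing the limit was not always enough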
# Tn6 DDE FP – inhibitors of Tn6 peptide binding to fibrin DD(E), primary screen, biochemical, fluorescence polarization, human fibrin, Tn6 probe. Fibrinogen beta chain (Homo sapiens), P02675. Fibrin DD(E) TRITC-Tn6 fluorescence polarization displacement. inhibition, % at 8.3 µM. 0.21% of 370,000 active;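 active = inhibition above a per-campaign cutoff: mean of compounds within control limits plus 3 SD, cut at about 15% in these data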;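 note: 0% = median of all compound wells on the plate and 100% = blocking peptide control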
# PLCg1 inh – PLC-gamma1 enzyme inhibitors, primary screen, biochemical, fluorescence, purified enzyme; AID 720700, 2013; 1-phosphatidylinositol 4,5-bisphosphate phosphodiesterase gamma-1 (Homo sapiens), P19174; fluorogenic substrate; 0.84% of 370,000 active; inhibition, % at 12.2 µM; in the data active = inhibition above about 9.5%
# KLK7 act conf – proKLK7 zymogen activators, confirmation, biochemical, fluorescence intensity, triplicate. shares compounds with KLK7 zymogen act. purified proKLK7, EDANS-DABCYL substrate fluorescence; scaled: vehicle 0, mature enzyme 100. activation, % at 7 µM. 68% of 3,200 active;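 active = activation, as change over the incubation, above the mean of all tested compounds plus 3 SD, cut at about 13% in these data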
# EDANS interfere – EDANS-DABCYL substrate optical interference, artefact control for kallikrein-7 zymogen activator project, biochemical, fluorescence intensity, high throughput | AID 686952, 2013 | activation, % at 7 µM | 80% of 3,200 active | shares compounds with KLK7 zymogen act | no enzyme, 4 h; solvent 0%, active enzyme control 100%;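 active = activation above the all-compound mean plus 3 SD, ignoring values outside control-based bounds, cut at about 4.8% in these data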;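 note: value is the 4 h activation minus the activation read at time zero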
# Numbers without * were called inactive; i = inactive; / = no result shown. Hits are enriched below; roughly 3% of the tested compounds scored in any of these assays.
SMILES,KLK7 zymogen act,Tn7 DDE FP,PLCb3 inh,NRP1-CendR mod,Tn6 DDE FP,PLCg1 inh,KLK7 act conf,EDANS interfere
CC(=O)N(C(C)=O)c1ncc2c([nH]c3ccccc32)c1C#N,18.8*,6.8,-224.5,5.4,1.3,-161.5,24.6*,24.8*
Cc1ccc(S(=O)(=O)Oc2ccccc2/C=N/O)cc1,-0.3,0.6,0.6,-2.9,1.0,0.6,/,/
c1ccc(Cn2ccc3ccc(-c4ccc5ccn(Cc6cccc(Oc7ccccc7)c6)c5c4)cc32)cc1,-1.3,10.9,-69.4,/,-7.2,-49.2,/,/
CCOC(=O)Nc1cccc(Cl)c1C,0.0,2.9,1.4,-3.4,-2.2,1.2,/,/
COc1ccc(C2Nc3ccccc3C(=O)N2NS(=O)(=O)c2ccc(C)cc2)c(OC)c1 (stereo unspecified),7.8,-1.8,-223.2,15.2,-1.9,-153.1,/,/
COc1ccc(C2Nc3ccccc3C(=O)N2NS(=O)(=O)c2ccccc2)cc1 (stereo unspecified),17.2*,4.3,-117.9,6.0,-0.6,-109.5,8.6,7.7*
CN1CCN(S(=O)(=O)c2ccc3c4c(cccc24)C(=O)N3)CC1,66.3*,6.7,i,-5.0,2.5,i,40.9*,49.0*
CCC(Oc1ccc2c(c1)C(=O)CC(C)(C)O2)C(=O)NCCN1CCCCCC1 (stereo unspecified),129.4*,-7.6,i,1.6,-6.8,i,48.6*,44.0*
C=CCN(C)C(C#CCCCC)c1ccccc1 (stereo unspecified),/,4.3,-0.8,/,0.8,0.3,/,/
Cc1ccc(S(=O)(=O)N2C3CCCCC3O[C@H]2CC(=O)c2ccccc2)cc1 (stereo partly specified),-0.4,4.1,2.0,-4.7,5.0,2.6,/,/
COC(=O)C1CN(Cc2cn(Cc3ccc(OC)cc3)nn2)CCS(=O)(=O)N1Cc1ccc(C)cc1 (stereo unspecified),-0.1,2.0,-1.6,/,6.7,0.3,/,/
COc1cc2c3nnc(-c4ccccc4)c-3cn(Cc3ccc(F)cc3)c2cc1OC,27.8*,-2.5,i,-6.7,-0.1,i,-27.8,-24.6
O=C(NCCc1c[nH]c2ccccc12)OCc1cn(Cc2cccc(F)c2F)nn1,-0.1,10.4,-1.6,/,0.3,-1.8,/,/
CCOC(=O)CNc1c(-c2ccc(Cl)cc2)nc2cnccn12,64.6*,-1.3,i,-2.4,-7.8,i,77.0*,80.3*
COC(=O)[C@]12C[C@H](CC(=O)N3CCCC3)C(=O)N(Cc3cccc4ccccc34)C1=C[C@H](C1CCCC1)O[C@@H]2C,0.2,-9.7,3.0,/,-0.6,4.2,/,/
CCN1CC(CN(C)Cc2cn(-c3cccc(C)c3)nc2-c2cccc(F)c2)CC1=O (stereo unspecified),17.3*,8.9,-5.7,2.8,9.3,2.4,0.6,-0.1
CCCCC1(C)Nc2ccccc2-c2nc3ccccc3n21 (stereo unspecified),62.5*,-1.5,i,13.9,-0.4,i,-11.0,-12.3
O=C(Nc1ccccc1O)c1cc(S(=O)(=O)N2CCOCC2)c(Cl)cc1Cl,-0.1,8.5,0.0,-0.1,3.0,-1.2,/,/
COCCNc1oc(-c2ccc(C)cc2)nc1C#N,2.9,-0.7,-327.1,9.6,-5.6,-276.5,/,/
COc1cccc2c(=O)c3ccoc3n(C)c12,1.7,0.8,-48.0,-8.9,-2.4,-37.3,/,/

# Assay outcomes (PubChem BioAssay)
